An excerpt weighted towards active compounds, which were near 2.6% of everything screened.
NSD2 HMT inh = NSD2 histone methyltransferase inhibitors, primary screen, biochemical, AlphaScreen, single concentration, set 2; Histone-lysine N-methyltransferase NSD2 (Homo sapiens), O96028; NSD2 peptide methylation, 120 min; inhibition, % at 12.5 µM; 0.54% of 310,000 active; in the data active = inhibition above about 50%
CASP6 VEID inh = human caspase-6 inhibitors, primary screen, biochemical, VEID-R110 fluorescence, single point, set 2; purified caspase-6, Z-VEID-R110 cleavage fluorescence; 0.53% of 350,000 active; P55212; inhibition, % at 12.5 µM;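 active = mean inhibition across replicates at least about 35%, with every replicate also reaching that limit, limit read from the data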
SIRT5 block = SIRT5 desuccinylase inhibitors, primary screen, biochemical, fluorescence imaging, single point, set 5; NAD-dependent protein deacylase sirtuin-5, mitochondrial (Homo sapiens), Q9NXA8; Purified SirT5, succinyl-peptide AMC, trypsin-coupled fluorescence; inhibition, % at 15 µM; 1.1% of 330,000 active; AID 652115, 2013; in the data active = inhibition above about 15%
Target sequence (Q9NXA8 whole entry, looked up): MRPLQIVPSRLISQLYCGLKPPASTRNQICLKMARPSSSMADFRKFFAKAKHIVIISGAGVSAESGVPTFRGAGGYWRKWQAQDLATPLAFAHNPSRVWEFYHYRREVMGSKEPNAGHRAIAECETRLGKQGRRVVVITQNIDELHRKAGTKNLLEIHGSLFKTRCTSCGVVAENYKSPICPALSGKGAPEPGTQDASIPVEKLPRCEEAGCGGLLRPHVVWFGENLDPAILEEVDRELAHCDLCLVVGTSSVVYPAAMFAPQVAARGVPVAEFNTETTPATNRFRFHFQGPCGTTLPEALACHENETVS
UCH37 inh = inhibitors of human UCH37 deubiquitinase, primary screen, biochemical, Ub-AMC cleavage, fluorescence | purified proteasome/UCH37 | inhibition, % (concentration not given with the values) | 0.33% of 330,000 active | AID 588478, 2011;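 active = mean inhibition over replicate wells above about 20%, limit read from the data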
Target sequence (Q9Y5K5 whole entry, looked up): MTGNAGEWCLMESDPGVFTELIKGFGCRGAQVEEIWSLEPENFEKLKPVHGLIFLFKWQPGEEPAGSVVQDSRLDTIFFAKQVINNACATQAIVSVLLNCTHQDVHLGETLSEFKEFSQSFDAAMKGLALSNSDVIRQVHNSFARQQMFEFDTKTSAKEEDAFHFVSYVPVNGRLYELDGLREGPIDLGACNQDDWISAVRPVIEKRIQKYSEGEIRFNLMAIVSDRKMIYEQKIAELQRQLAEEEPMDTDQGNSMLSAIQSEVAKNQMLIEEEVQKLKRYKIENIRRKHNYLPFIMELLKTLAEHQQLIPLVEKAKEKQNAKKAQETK
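Signal – fluorescence, ex 355 nm, em 460 nm · System – Proteasome-bound UCH37 · Input – 0.15 nM proteasome as dispensed · Timing – 30 min preincubation with enzyme, 25 min cleavage at room temperature · Read-out basis – percent inhibition of cleavage signal versus uninhibited and no-proteasome wells · Medium – Tris-HCl pH 7.4 with ATP-MgCl2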
FGF22 binding = binders of human FGF22 protein, primary screen, FGF22 synaptogenesis inhibitor project, biophysical, thermal shift, single point | recombinant FGF22 thermal shift, SYPRO orange fluorescence; percent of sucrose octasulfate shift, DMSO zero | activity (Tm shift, normalised), % at 9.99 µM | Fibroblast growth factor 22 (Homo sapiens), Q9HCT0 | AID 651658, 2012 | 1.5% of 340,000 active;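 active = mean Tm shift, scaled 0 neutral to 100 positive control, at about 1.3% or above, every replicate too, limit read from the data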
Each line names hits and unclear results; the compound was inactive in the other large screens.

C/C=C/c1ccc([C@H]2[C@@H](CO)N(C(C)=O)C23CN(C(=O)c2ccncc2)C3)cc1	none (no result: NSD2 HMT inh, UCH37 inh)
C[C@@H]1CCCCO[C@H](CN(C)S(=O)(=O)c2ccccc2)[C@H](C)CN([C@H](C)CO)C(=O)c2cc(NC(=O)Cc3ccccc3)ccc2O1	none (no result: NSD2 HMT inh, UCH37 inh)
O=C(c1cccnc1)N1C[C@H]2[C@@H](c3ccccc31)[C@@H](CO)N2C(=O)C1CC1	none (no result: NSD2 HMT inh, CASP6 VEID inh, UCH37 inh)
CC(C)c1ccc(N2C(=O)CSC23C(=O)N2CCCc4cccc3c42)cc1 (configuration not stated)	SIRT5 block 18
CCOc1ccc(NC(=O)CN(C)C(=O)c2cc(-c3ccncc3)nc3ccccc23)cc1OCC	none
COc1ccc(C(=O)c2ccc(Cl)cc2)c2ccccc12	none (no result: CASP6 VEID inh, SIRT5 block, FGF22 binding)
COc1ccc(NC(=O)Nc2ccc3c(c2)C(=O)N([C@@H](C)CO)C[C@H](C)[C@@H](CN(C)Cc2ccccc2)OCCCC[C@H](C)O3)cc1	SIRT5 block 20 (no result: NSD2 HMT inh, UCH37 inh)
O=c1[nH]c(Nc2ccccn2)cc2ccccc12	CASP6 VEID inh 90 (no result: NSD2 HMT inh, UCH37 inh)
Cc1cccc(OCC(=O)Nc2nnn(C)n2)c1C	none (no result: CASP6 VEID inh, SIRT5 block, FGF22 binding)
CC1=C/C(=N\Nc2ccccc2[N+](=O)[O-])CC(C)(C)C1	SIRT5 block 19 (no result: UCH37 inh)
CC(=O)N1c2ccc(S(=O)(=O)N3CCCC(C(=O)Nc4ccc(C)cc4)C3)cc2CC1C (configuration not stated)	none (no result: NSD2 HMT inh, UCH37 inh)
O=C(NCCc1cnc[nH]1)c1ccc(-c2ccccc2)cc1	SIRT5 block 17
COc1ccc(NC(=O)Nc2ccc3c(c2)C(=O)N([C@@H](C)CO)C[C@@H](C)[C@@H](CN(C)Cc2ccc(C(F)(F)F)cc2)OCCCC[C@@H](C)O3)cc1	SIRT5 block 17 (no result: NSD2 HMT inh, UCH37 inh)
COc1cc(/C=C/C(=O)O)ccc1S(=O)(=O)N1CCCc2ccccc21	FGF22 binding 43.5
COc1ccc(CCNC(=O)C2CCN(S(=O)(=O)c3ccc4nc5c(c(C(=O)O)c4c3)CCCC5)CC2)cc1OC	none
CO[C@@H]1CN(C)C(=O)c2ccc(NC(=O)C3CCC3)cc2OC[C@@H](C)N(C(=O)NC(C)C)C[C@@H]1C	none (no result: NSD2 HMT inh, UCH37 inh)
O=C(O)CN1C(=O)C=CC1=O	CASP6 VEID inh 36.1 (no result: UCH37 inh)
C[C@H]1CN([C@@H](C)CO)S(=O)(=O)c2ccc(/C=C/c3ccccc3)cc2O[C@@H]1CN(C)C(=O)NC1CCCCC1	SIRT5 block 29.5 (no result: NSD2 HMT inh, UCH37 inh)
O=S(=O)(N[C@@H]1CC[C@H](CCn2cc(-c3ccccc3F)nn2)O[C@@H]1CO)c1ccc(Cl)cc1	none (no result: NSD2 HMT inh, UCH37 inh)
C[C@H](CO)N1C[C@H](C)[C@H](CN(C)S(=O)(=O)c2ccc(Cl)cc2)Oc2ccc(NC(=O)Nc3ccc4c(c3)OCO4)cc2C1=O	none (no result: NSD2 HMT inh, UCH37 inh)
c1coc(-c2cnc3ccccc3n2)c1	none (no result: SIRT5 block, UCH37 inh)
C[C@@H]1CN([C@H](C)CO)C(=O)c2cccc(NC(=O)C3CCCCC3)c2O[C@@H]1CN(C)CC1CC1	SIRT5 block 21 (no result: NSD2 HMT inh, UCH37 inh)
CCC(=O)NCCCNc1nc2c(C)cccc2cc1C#N	FGF22 binding 42.9
C[C@H]1CN([C@@H](C)CO)C(=O)CCCn2nncc2CO[C@H]1CN(C)Cc1ccc2cccnc2c1	none (no result: NSD2 HMT inh, UCH37 inh)
CS(=O)(=O)C1=NSC2=NC(=O)/C(=C\c3cccn3-c3ccccc3Cl)C(=N)N21	CASP6 VEID inh 41 (no result: FGF22 binding)
Clc1ccc(-c2cc(COc3ccccc3)on2)cc1	FGF22 binding 43
O=C(COC(=O)c1cccc(O)c1)NCc1ccc2c(c1)OCO2	none
Cc1[nH][nH]c(=O)c1C(c1cc([N+](=O)[O-])ccc1O)c1c(C)[nH][nH]c1=O	SIRT5 block 26
COCC(=O)N(C)C[C@H]1N[C@@](C)(C(=O)OC)[C@H]2C(=O)N(Cc3ccccc3)C(=O)[C@@H]12	FGF22 binding 43 (no result: NSD2 HMT inh, SIRT5 block)
COc1ccc(Nc2nnc(-c3ccccc3)c3ccccc23)cc1C(=O)N1CCCCC1	FGF22 binding 43
O=C(C[C@H]1CC[C@@H]2[C@H](COC[C@@H](O)CN2C(=O)Nc2ccc(F)cc2)O1)NCCCN1CCOCC1	none (no result: NSD2 HMT inh, UCH37 inh)
CC(C)(C)[S@@](=O)N1Cc2cc(C(=O)N3CCCCC3)nc(-c3cccc(-c4ccc(F)cc4)c3)c2[C@H]1CCO	none (no result: NSD2 HMT inh, SIRT5 block, UCH37 inh)
Cc1ccc(S(=O)(=O)N(C)C[C@H]2Oc3c(NC(=O)Nc4ccc5c(c4)OCO5)cccc3C(=O)N([C@@H](C)CO)C[C@H]2C)cc1	SIRT5 block 15 (no result: NSD2 HMT inh, UCH37 inh)
O=C(O)COc1ccccc1C=NNc1ccc(S(=O)(=O)N2CCOCC2)cc1[N+](=O)[O-]	UCH37 inh 23.0 (no result: NSD2 HMT inh, CASP6 VEID inh, SIRT5 block, FGF22 binding)
COc1ccc(-c2cc(C(F)(F)F)n3nc(C(=O)N4CCN5CCCC5C4)cc3n2)cc1OC (configuration not stated)	none
COc1ccc(N(CC(=O)Nc2c(C)cccc2C)S(=O)(=O)c2ccccc2[N+](=O)[O-])c(OC)c1	FGF22 binding 43
Cc1cccc(S(=O)(=O)N2C[C@H](O)COC[C@@H]3O[C@@H](CC(=O)Nc4ccccc4)CC[C@H]32)c1	none (no result: NSD2 HMT inh, UCH37 inh)
NS(=O)(=O)c1ccc(NC(=O)CCCCC(=O)Nc2ccc(S(N)(=O)=O)cc2)cc1	none
COc1ccccc1S(=O)(=O)Nc1cc(S(=O)(=O)N2CCCCC2)ccc1N1CCOCC1	SIRT5 block 17 (no result: CASP6 VEID inh)
COC(=O)c1ccc(NC(=O)C2CCCN(S(C)(=O)=O)C2)cc1 (configuration not stated)	FGF22 binding 43
CCOCC(=O)NC1CCc2cc(OC)c(OC)c(OC)c2-c2ccc(SC)c(=O)cc21 (configuration not stated)	FGF22 binding 43 (no result: SIRT5 block, UCH37 inh)
COc1ccc(CN(C(=O)c2ccco2)c2ccc(C)c(C)c2)cc1	SIRT5 block 112
C/C=C/c1ccc([C@H]2[C@@H](C#N)N(C(=O)c3cccnc3)[C@@H]2CO)cc1	none (no result: NSD2 HMT inh, UCH37 inh)
C[C@@H]1CCCCO[C@H](CN(C)Cc2ccc(C(=O)O)cc2)[C@H](C)CN([C@@H](C)CO)C(=O)c2cc(NC(=O)Nc3ccc(F)cc3)ccc2O1	none (no result: NSD2 HMT inh, UCH37 inh, FGF22 binding)
CCCSc1nnc(CSc2ncccn2)n1C	none
Cc1cccc(C)c1NC(=O)CN(C)CC(=O)Nc1ccccc1Oc1ccccc1	UCH37 inh 28
Cc1noc(C)c1COc1ccc(C(=O)OCC(=O)NCCN2C(=O)CSC2=O)cc1	FGF22 binding 44
O=C(CCS(=O)(=O)c1ccccc1)Nc1cccc(-c2nc3ccccc3s2)c1	none
O=C(Cc1cccc2ccccc12)NN=C/C=C/c1cccc([N+](=O)[O-])c1	none (no result: NSD2 HMT inh, CASP6 VEID inh, SIRT5 block, FGF22 binding)
[O-]/C(=C(\C(=S)NCc1ccccc1)[n+]1ccccc1)c1ccc(Cl)s1	FGF22 binding 43.0
CC=Cc1ccc2n(c1=O)C[C@@H]1[C@@H](CO)[C@H](C(=O)NC3CCC3)N(C(=O)C3CCC3)[C@H]21 (mixture of isomers)	none (no result: NSD2 HMT inh, UCH37 inh)
CC(Oc1ccc2c(-c3ccccc3)cc(=O)oc2c1)C(=O)NCCN1CCOCC1 (configuration not stated)	FGF22 binding 43
C[C@@H]1CN([C@H](C)CO)C(=O)Cc2cc(NC(=O)CCCCCC(=O)Nc3ccccc3N)ccc2O[C@H]1CN(C)CC1CC1	none (no result: NSD2 HMT inh, CASP6 VEID inh, UCH37 inh)
S=c1[nH]nc(-c2ccco2)n1/N=C/C=C/c1ccco1	CASP6 VEID inh 70 (no result: SIRT5 block, UCH37 inh)
O=C(C1=C[C@@H](c2ccc(Br)cc2)C[C@@H](OCCCCO)O1)N1CCN(Cc2ccc3c(c2)OCO3)CC1	UCH37 inh 30 (no result: NSD2 HMT inh)
CCOc1ccc(CN(C)CC(=O)Nc2cc(C)c(C)cc2[N+](=O)[O-])cc1	FGF22 binding 43

High-throughput results: PubChem, several laboratories
